Test results published in ChEMBL document CHEMBL1138555, “N-acylated and N,N'-diacylated imidazolidine-2-thione derivatives and N,N'-diacylated tetrahydropyrimidine-2(1H)-thione analogues: synthesis and antiproliferative activity” (Eur J Med Chem, 2009).

How the values were obtained:
Type in all cases: functional
SW-620 = assay: Growth inhibition of human SW620 cells after 48 hrs by sulforhodamine B assay; conditions: SW-620, 48 h
Procedure, shortened: (§1)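 NCI in vitro panel screen. Compounds tested at five 10-fold dilutions, 10^-4 to 10^-8 M. Cells in 96-well plates were exposed for the last 48 h of a 72 h incubation. Viability/growth was read by sulforhodamine B protein assay. GI50 is the concentration giving 50% growth inhibition. Values beyond the tested range are reported as greater or less than the maximum or minimum concentration.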

786-0 = assay: Growth inhibition of human 786-0 cells after 48 hrs by sulforhodamine B assay; conditions: 786-0, 48 h
Procedure, shortened: (§2)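 NCI screen panel. Five 10-fold concentrations from 10^-4 to 10^-8 M. Exposure for the last 48 h of a 72 h incubation. Growth estimated by sulforhodamine B protein assay. GI50 is the concentration giving 50% growth inhibition. Where that level was not reached or was exceeded, the value is given as above or below the highest or lowest concentration tested.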

OVCAR-3 = assay: Growth inhibition of human OVCAR-3 cells after 48 hrs by sulforhodamine B assay; conditions: OVCAR-3, 48 h; procedure, shortened: as §2
SF-295 = assay: Growth inhibition of human SF295 cells after 48 hrs by sulforhodamine B assay; conditions: SF-295, 48 h; procedure, shortened: as §2
NCI/ADR-RES = assay: Growth inhibition of human NCI/ADR-RES cells after 48 hrs by sulforhodamine B assay; procedure, shortened: as §2
PC-3 = assay: Growth inhibition of human PC3 cells after 48 hrs by sulforhodamine B assay; conditions: PC-3, 48 h; procedure, shortened: as §2
MDA-MB-231 = assay: Growth inhibition of human MDA-MB-231 cells after 48 hrs by sulforhodamine B assay; conditions: MDA-MB-231, 48 h; procedure, shortened: as §2
SK-MEL-2 = assay: Growth inhibition of human SK-MEL-2 cells after 48 hrs by sulforhodamine B assay; conditions: SK-MEL-2, 48 h; procedure, shortened: as §2
HCT-116 = assay: Growth inhibition of human HCT116 cells after 48 hrs by sulforhodamine B assay; conditions: HCT-116, 48 h; procedure, shortened: as §2
HCT-15 = assay: Growth inhibition of human HCT15 cells after 48 hrs by sulforhodamine B assay; conditions: HCT-15, 48 h; procedure, shortened: as §2
RXF 393 = assay: Growth inhibition of human RXF393 cells after 48 hrs by sulforhodamine B assay; conditions: RXF 393, 48 h; procedure, shortened: as §2
SR = assay: Growth inhibition of human SR cells after 48 hrs by sulforhodamine B assay; procedure, shortened: as §1
DU-145 = assay: Growth inhibition of human DU145 cells after 48 hrs by sulforhodamine B assay; conditions: DU-145, 48 h; procedure, shortened: as §2
IGROV-1 = assay: Growth inhibition of human IGROV1 cells after 48 hrs by sulforhodamine B assay; conditions: IGROV-1, 48 h; procedure, shortened: as §2
KM12 = assay: Growth inhibition of human KM12 cells after 48 hrs by sulforhodamine B assay; conditions: KM12, 48 h; procedure, shortened: as §2
Malme-3M = assay: Growth inhibition of human MALME-3M cells after 48 hrs by sulforhodamine B assay; procedure, shortened: as §2
OVCAR-8 = assay: Growth inhibition of human OVCAR8 cells after 48 hrs by sulforhodamine B assay; conditions: OVCAR-8, 48 h; procedure, shortened: as §2
[1] = Growth inhibition of human […] cells after 48 hrs by sulforhodamine B assay; procedure, shortened: as §2
ACHN = assay: Growth inhibition of human ACHN cells after 48 hrs by sulforhodamine B assay; procedure, shortened: as §2
NCI-H23 = assay: Growth inhibition of human NCI-H23 cells after 48 hrs by sulforhodamine B assay; conditions: NCI-H23, 48 h; procedure, shortened: as §2
MCF7 = assay: Growth inhibition of human MCF7 cells after 48 hrs by sulforhodamine B assay; conditions: MCF7, 48 h; procedure, shortened: as §2
HOP-62 = assay: Growth inhibition of human HOP62 cells after 48 hrs by sulforhodamine B assay; conditions: HOP-62, 48 h; procedure, shortened: as §2
SNB-19 = assay: Growth inhibition of human SNB19 cells after 48 hrs by sulforhodamine B assay; conditions: SNB-19, 48 h; procedure, shortened: as §1
SF-268 = assay: Growth inhibition of human SF268 cells after 48 hrs by sulforhodamine B assay; conditions: SF-268, 48 h; procedure, shortened: as §2
TK-10 = assay: Growth inhibition of human TK10 cells after 48 hrs by sulforhodamine B assay; conditions: TK-10, 48 h; procedure, shortened: as §1
UACC-257 = assay: Growth inhibition of human UACC257 cells after 48 hrs by sulforhodamine B assay; conditions: UACC-257, 48 h; procedure, shortened: as §1

N#C/C(=C\N1CCN(C(=O)c2ccco2)C1=S)C(N)=O
GI50 (SW-620): 22.1 µM | GI50 (786-0): 18 µM | GI50 (OVCAR-3): 19 µM | GI50 (SF-295): 32.1 µM | GI50 (NCI/ADR-RES): 25.4 µM | GI50 (PC-3): 35.6 µM | GI50 (MDA-MB-231): 13.1 µM | GI50 (SK-MEL-2): 24.4 µM | GI50 (HCT-116): 21.2 µM | GI50 (HCT-15): 3.8 µM | GI50 (RXF 393): 19.2 µM | GI50 (SR): 3000 nM | GI50 (DU-145): 29.8 µM | GI50 (IGROV-1): 24 µM | GI50 (KM12): 7.5 µM | GI50 (Malme-3M): 12.5 µM | GI50 (OVCAR-8): 43.6 µM | GI50 [1]: 12.4 µM | GI50 (ACHN): 11 µM | GI50 (NCI-H23): 21.4 µM | GI50 (MCF7): 1700 nM | GI50 (HOP-62): 25.6 µM | GI50 (SNB-19): 36.4 µM | GI50 (SF-268): 11.7 µM | GI50 (TK-10): 12.1 µM | GI50 (UACC-257): 23.3 µM
